Among the data in PubChem BioAssay are GFP response vs DMSO, GFP response relative to DMSO and GFP response, % of DMSO values, retold here.

Assay [1] can be described thus: RPL19A-GFP modulators, yeast TOR pathway, confirmation, cell-based, S. cerevisiae, flow cytometry, cherry picks, mother/daughter gates (AID 2270;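 active = GFP response below 50% of the DMSO control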). To be noted: S. cerevisiae RPL19A-GFP strain, 3 h, at 10 µM, stronger effect = lower value, 100 = same GFP as DMSO wells.
Assay [2] can be described thus: LAP4-GFP expression modulators in yeast, confirmation, cell-based, cherry picks, flow cytometry, mother/daughter gates (AID 2271;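 active = GFP response above 150% of the DMSO control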;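 note: ratio of sample to DMSO plate mean so 100% equals DMSO level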). To be noted: S. cerevisiae LAP4-GFP strain, 3 h, at 10 µM, stronger effect = higher value, 100 means same as DMSO control. A digest of the protocol: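 Material – Alexa Fluor 633-labelled Saccharomyces cerevisiae GFP-fusion strain, single-plex · Incubation – compound exposure 3 h at 30 °C, end-over-end rotation · Measured by – GFP by flow cytometry · Measure – median GFP fluorescence as percent of plate-mean DMSO wells · Control set – positive rapamycin (400 ng/mL), negative DMSO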

Assay [3] in a line: modulators of MEP2-GFP levels in yeast, confirmation, S. cerevisiae, flow cytometry GFP, cherry picks (AID 2272;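 active = GFP response above 150% of the DMSO control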;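 note: ratio of well signal to plate DMSO mean so 100% equals DMSO level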). The following applies: S. cerevisiae MEP2-GFP strain, 3 h, at 10 µM, stronger effect = higher value.
The nature of assay [4]: AGP1-GFP expression modulators, hit retest, confirmation, cell-based, flow cytometry, S. cerevisiae, cherry picks (AID 2273).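 Note: median GFP channel fluorescence over the whole cell population gate.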 To be noted: S. cerevisiae AGP1-GFP strain, 3 h, at 10 µM.
A short description of assay [5]: modulators of CIT2-GFP expression in yeast, confirmation, S. cerevisiae, GFP fusion, cherry picks, mother/daughter gates (AID 2274). To be noted: S. cerevisiae CIT2-GFP strain, flow cytometry, 3 h, at 10 µM, stronger effect = higher value.
The mark [6] stands for this setting: measured here: daughter cell gate.
The mark [7] stands for this setting: measured here: mother cell gate.
The mark [8] stands for this setting: measured here: daughter cell gate response.
The mark [9] stands for this setting: measured here: mother cell gate response.

Active and inactive are the calls of the source.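 Rule for the calls, unless noted: active = GFP response above 150% of the DMSO level; inconclusive = fewer than 70 events counted for a yeast strain; inactive = the rest.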

For `CN(C)c1ccc(N=Cc2nc(-c3ccccc3)oc2OC(=O)c2cccc(Br)c2)cc1`, the GFP response vs DMSO in assay [1] was 96.2% (inactive); in assay [1] (setting [6]), 90.4%; in assay [1] (setting [7]) it was 89.1%; in assay [3], 94.4% (inactive). Further, the GFP response relative to DMSO in assay [2] is 93.7% (inactive); in assay [2] (setting [8]) it was 84.2%; in assay [2] (setting [9]) it was 93%. Also, the GFP response, % of DMSO was 98.1% (inactive) in assay [4] and 92.2% (inactive) in assay [5].
As for `Cc1ccc(S(=O)(=O)/N=C(\Sc2ccccc2)c2ccccc2)cc1`, the GFP response vs DMSO is 99.5% (inactive) in assay [1], 98.3% in assay [1] (setting [6]), 98.6% in assay [1] (setting [7]) and 106% (inactive) in assay [3]. Also, the values for the GFP response relative to DMSO in assay [2], in assay [2] (setting [8]) and in assay [2] (setting [9]) were 151% (active), 134% and 148%, respectively. Moreover, the GFP response, % of DMSO was 97.3% (inactive) in assay [4], 92.1% (inactive) in assay [5], 92.7% in assay [5] (setting [6]) and 87.5% in assay [5] (setting [7]).
In the case of `C/C(=N\NC(=O)c1c(Br)c(C)nn1C)c1cccc(NC(=O)C2CCC2)c1`, the GFP response vs DMSO is 100% (inactive) in assay [1], 101% in assay [1] (setting [6]), 102% in assay [1] (setting [7]) and 102% (inactive) in assay [3]. For the same molecule, the figures for the GFP response relative to DMSO in assay [2], in assay [2] (setting [8]) and in assay [2] (setting [9]) were 101% (inactive), 97.9% and 101%, respectively. Besides, the GFP response, % of DMSO in assay [4] was 106% (inactive); in assay [5] it was 99.3% (inactive); in assay [5] (setting [6]) it was 98.3%; in assay [5] (setting [7]), 99.1%.
As to `Clc1ccc(N=c2ssnc2Cl)cc1`, the GFP response vs DMSO in assay [1] was 97.8% (inactive); in assay [1] (setting [6]) it was 99.2%; in assay [1] (setting [7]), 92.9%; in assay [3] it was 107% (inactive). For the same molecule, the GFP response relative to DMSO was 154% (active) in assay [2], 139% in assay [2] (setting [8]) and 161% in assay [2] (setting [9]). The GFP response, % of DMSO in assay [4] is 97.4% (inactive); in assay [5], 104% (inactive); in assay [5] (setting [6]), 105%; in assay [5] (setting [7]), 99.8%.
As for `CCOC(=O)/C=C1\SCC(=O)N1Cc1nnc(-c2ccccc2Br)o1`, the GFP response vs DMSO in assay [1] is 96.2% (inactive); in assay [1] (setting [6]), 97.6%; in assay [1] (setting [7]) it was 96.4%; in assay [3], 100% (inactive). Besides, the GFP response relative to DMSO in assay [2] was 90.2% (inactive); in assay [2] (setting [8]), 89.6%; in assay [2] (setting [9]) it was 90.8%. For the same molecule, the GFP response, % of DMSO is 100% (inactive) in assay [4], 99.7% (inactive) in assay [5], 101% in assay [5] (setting [6]) and 99.7% in assay [5] (setting [7]).
On to `Cc1ccc(NC(=O)c2ccccc2O)cc1`, for which the GFP response vs DMSO in assay [1] was 103% (inactive); in assay [1] (setting [6]), 102%; in assay [1] (setting [7]), 102%; in assay [3] it was 110% (inactive). Further, the GFP response relative to DMSO in assay [2] is 100% (inactive); in assay [2] (setting [8]) it was 95%; in assay [2] (setting [9]), 99.5%. Besides, the GFP response, % of DMSO in assay [4] was 101% (inactive); in assay [5] it was 104% (inactive); in assay [5] (setting [6]), 106%; in assay [5] (setting [7]) it was 99.1%.
`Cc1ccc(C(=O)O)cc1N1C(=O)c2cccc3cc(Br)cc(c23)C1=O`: the GFP response vs DMSO in assay [1] is 101% (inactive); in assay [1] (setting [6]) it was 98.6%; in assay [1] (setting [7]), 100%; in assay [3] it was 103% (inactive). The GFP response relative to DMSO was 102% (inactive) in assay [2], 99.1% in assay [2] (setting [8]) and 105% in assay [2] (setting [9]). The GFP response, % of DMSO in assay [4] was 101% (inactive); in assay [5], 97.3% (inactive); in assay [5] (setting [6]), 97.4%; in assay [5] (setting [7]), 98.1%.
For the molecule `CCOc1ccc(-c2nc(-c3ccc(OC)cc3)no2)cc1OCC`, the GFP response vs DMSO in assay [1] was 101% (inactive); in assay [1] (setting [6]) it was 101%; in assay [1] (setting [7]), 101%; in assay [3], 102% (inactive). Also, the GFP response relative to DMSO was 94.2% (inactive) in assay [2], 92.2% in assay [2] (setting [8]) and 93.6% in assay [2] (setting [9]). For the same molecule, the GFP response, % of DMSO in assay [4] was 96% (inactive); in assay [5], 99.3% (inactive); in assay [5] (setting [6]) it was 100%; in assay [5] (setting [7]), 99.1%.
For `O/C=c1\ccc2cccc3nc(C(F)(F)F)nc1c23`, the GFP response vs DMSO in assay [1] is 111% (inactive); in assay [1] (setting [6]) it was 111%; in assay [1] (setting [7]), 110%; in assay [3], 269% (active). The GFP response relative to DMSO in assay [2] was 172% (active); in assay [2] (setting [8]) it was 167%; in assay [2] (setting [9]) it was 178%. The GFP response, % of DMSO in assay [4] was 108% (inactive); in assay [5], 179% (active); in assay [5] (setting [6]) it was 171%; in assay [5] (setting [7]) it was 181%.
With `Cc1ccc(NC(=S)N2CCSC2c2cccs2)cc1` (stereo not given), the GFP response vs DMSO is 98.5% (inactive) in assay [1], 98.1% in assay [1] (setting [6]), 97.8% in assay [1] (setting [7]) and 108% (inactive) in assay [3]. Also, the GFP response relative to DMSO in assay [2] is 97.7% (inactive); in assay [2] (setting [8]) it was 99%; in assay [2] (setting [9]) it was 97.4%. Also, the GFP response, % of DMSO in assay [4] is 101% (inactive); in assay [5], 103% (inactive); in assay [5] (setting [6]), 99.3%; in assay [5] (setting [7]), 103%.
On to `Cc1cc(=O)[nH]c(-n2nc(C)cc2C)n1`, for which the GFP response vs DMSO in assay [1] is 98% (inactive); in assay [1] (setting [6]), 99.1%; in assay [1] (setting [7]) it was 97.8%; in assay [3] it was 105% (inactive). Further, the GFP response relative to DMSO in assay [2] was 101% (inactive); in assay [2] (setting [8]) it was 101%; in assay [2] (setting [9]) it was 100%. Also, the GFP response, % of DMSO in assay [4] is 99.8% (inactive); in assay [5], 94.4% (inactive); in assay [5] (setting [6]), 97.4%; in assay [5] (setting [7]) it was 91.9%.
On to `CCOC(=O)CS(=O)(=O)c1nc(-c2ccc(F)cc2)cc(C(F)(F)F)n1`, for which the GFP response vs DMSO in assay [1] was 109% (inactive); in assay [1] (setting [6]) it was 113%; in assay [1] (setting [7]) it was 102%; in assay [3], 113% (inactive). The GFP response relative to DMSO in assay [2] is 170% (active); in assay [2] (setting [8]), 170%; in assay [2] (setting [9]) it was 165%. For the same molecule, the GFP response, % of DMSO was 108% (inactive) in assay [4], 116% (inactive) in assay [5], 123% in assay [5] (setting [6]) and 106% in assay [5] (setting [7]).
On to `O=C(Nc1ccccc1C(=O)O)c1ccccc1`, for which the GFP response vs DMSO was 100% (inactive) in assay [1], 99.8% in assay [1] (setting [6]), 101% in assay [1] (setting [7]) and 102% (inactive) in assay [3]. Besides, the GFP response relative to DMSO was 100% (inactive) in assay [2], 102% in assay [2] (setting [8]) and 97.5% in assay [2] (setting [9]). For the same molecule, the GFP response, % of DMSO in assay [4] is 98.9% (inactive); in assay [5] it was 99.3% (inactive); in assay [5] (setting [6]) it was 102%; in assay [5] (setting [7]), 98%.
Consider `Cc1cc(NC(=O)c2cccnc2Cl)ccc1NC(=O)c1cc2ccccc2o1`, for which the GFP response vs DMSO was 98% (inactive) in assay [1], 97.1% in assay [1] (setting [6]), 94.5% in assay [1] (setting [7]) and 105% (inactive) in assay [3]. Moreover, the GFP response relative to DMSO is 103% (inactive) in assay [2], 101% in assay [2] (setting [8]) and 104% in assay [2] (setting [9]). In addition, the GFP response, % of DMSO in assay [4] is 98.8% (inactive); in assay [5], 103% (inactive); in assay [5] (setting [6]), 97.4%; in assay [5] (setting [7]), 103%.
With `Cc1c(C)c2ccc(OCC(=O)NCCCn3ccnc3)cc2oc1=O`, the GFP response vs DMSO is 97.8% (inactive) in assay [1], 97.4% in assay [1] (setting [6]), 98.5% in assay [1] (setting [7]) and 105% (inactive) in assay [3]. For the same molecule, the GFP response relative to DMSO is 96.7% (inactive) in assay [2], 96% in assay [2] (setting [8]) and 96.1% in assay [2] (setting [9]). Besides, the GFP response, % of DMSO in assay [4] was 97.6% (inactive); in assay [5] it was 101% (inactive); in assay [5] (setting [6]), 101%; in assay [5] (setting [7]) it was 101%.
Regarding `COc1ccc(NC2=C(Cl)C(=O)N(CCc3ccccc3)C2=O)cc1`, the GFP response vs DMSO in assay [1] was 98.7% (inactive); in assay [1] (setting [6]), 99.3%; in assay [1] (setting [7]), 99.2%; in assay [3] it was 104% (inactive). In addition, the GFP response relative to DMSO is 97.7% (inactive) in assay [2], 99.3% in assay [2] (setting [8]) and 96.5% in assay [2] (setting [9]). The GFP response, % of DMSO was 103% (inactive) in assay [4], 102% (inactive) in assay [5], 102% in assay [5] (setting [6]) and 103% in assay [5] (setting [7]).
In the case of `COc1ccc(-c2[nH]ncc2N=Nc2ccccc2)cc1`, the GFP response vs DMSO was 96.2% (inactive) in assay [1], 94.3% in assay [1] (setting [6]), 96.6% in assay [1] (setting [7]) and 94.4% (inactive) in assay [3]. Besides, the values for the GFP response relative to DMSO in assay [2], in assay [2] (setting [8]) and in assay [2] (setting [9]) were 107% (inactive), 104% and 108%, respectively. Further, the GFP response, % of DMSO in assay [4] is 92.2% (inactive); in assay [5], 97.2% (inactive); in assay [5] (setting [6]), 98.4%; in assay [5] (setting [7]), 93.7%.
